A short description of assay [1]: Antiproliferative activity against human H292 cells after 72 hrs by MTT assay. The class given is functional, cell-based. The settings on record: NCI-H292, 72 h. The gist of the method: (§1)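 Cells attached for 24 h, then exposed 72 h to analogue in Me2SO or Me2SO alone (final Me2SO 0.1%), with media and compound renewed after 48 h. Viable cells were measured by MTS tetrazolium reduction in three replicates. Top concentration tested per compound was 2.5, 5, 10, 20 or 100 μM.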
In general terms: Tetrazolium dyes change colour on reduction, which living cells bring about.

The subject of assay [2] is MDA-MB-231. The experiment in a line: Antiproliferative activity against human MDA-MB-231 cells after 72 hrs by MTT assay. The settings on record: MDA-MB-231, 72 h. The class given is functional, cell-based. The gist of the method: as §1
The target in assay [3] is T1, Tyrosine-protein phosphatase non-receptor type 11 (Homo sapiens, UniProt Q06124).
T1 sequence (Q06124 whole entry): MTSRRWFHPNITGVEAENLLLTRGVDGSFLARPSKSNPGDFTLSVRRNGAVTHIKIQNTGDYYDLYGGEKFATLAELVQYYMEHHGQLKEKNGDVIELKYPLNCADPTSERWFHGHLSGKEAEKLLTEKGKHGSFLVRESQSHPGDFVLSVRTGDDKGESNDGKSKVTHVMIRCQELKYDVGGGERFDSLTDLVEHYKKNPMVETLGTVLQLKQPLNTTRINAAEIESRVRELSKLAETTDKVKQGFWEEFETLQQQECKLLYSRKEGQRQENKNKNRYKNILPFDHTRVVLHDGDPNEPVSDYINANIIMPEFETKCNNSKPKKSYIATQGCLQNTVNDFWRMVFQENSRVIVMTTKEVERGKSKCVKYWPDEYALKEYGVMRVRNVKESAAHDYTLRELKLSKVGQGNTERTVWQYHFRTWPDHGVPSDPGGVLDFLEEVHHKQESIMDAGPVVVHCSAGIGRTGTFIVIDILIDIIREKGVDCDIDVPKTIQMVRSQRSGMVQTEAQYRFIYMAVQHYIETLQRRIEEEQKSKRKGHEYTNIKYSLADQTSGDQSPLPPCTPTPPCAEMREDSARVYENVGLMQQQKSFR
Kind of assay: Inhibition of SHP2 overexpressed in human KG1 cells. The class given is cell-based, KG-1. The gist of the method:
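Shp-2 PTP activity was measured as hydrolysis of the fluorogenic substrate 6,8-difluoro-4-methylumbelliferyl phosphate in the presence of analogue in Me2SO or Me2SO alone (final concentration 5%).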

Assay [4] concerns KG-1. The experiment in a line: Induction of apoptosis in human KG1 cells at 1.0 uM […] by acridine orange staining. The class given is functional.
The subject of assay [5] is MDA-MB-231. Kind of assay: Antiproliferative activity against human MDA-MB-231 cells at 20 uM after 72 hrs by MTT assay. The class given is functional. Conditions: MDA-MB-231, 72 h. The gist of the method:
as §1

Assay [6] can be described thus: Antiproliferative activity against human KG1 AML cells at 5 uM after 48 hrs by MTT assay. The class given is functional. Conditions: in the assay text read “by hemocytometer cell counting” for “by MTT assay”. The gist of the method: (§2)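 KG-1 cells in 5% FBS medium attached overnight, then treated 48 h with analogue in Me2SO or Me2SO alone (final 0.1%). Cells were harvested and counted by hemocytometer in triplicate wells. Highest concentration evaluated was 5 μM.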

The subject of assay [7] is DU-145. The experiment in a line: Antiproliferative activity against human DU145 cells at 20 uM after 72 hrs by MTT assay. The settings on record: DU-145, 72 h. The class given is functional. The gist of the method: as §1
Assay [8] relates to KG-1. Kind of assay: Induction of apoptosis in human KG1 cells at 5.0 uM […] by acridine orange staining. The class given is functional.
The nature of assay [9]: Antiproliferative activity against human H292 cells at 20 uM after 72 hrs by MTT assay. The class given is functional. The settings on record: NCI-H292, 72 h. The gist of the method:
as §1

Assay [10] relates to DU-145. Kind of assay: Antiproliferative activity against human DU145 cells after 72 hrs by MTT assay. The class given is functional, cell-based. Conditions: DU-145, 72 h. The gist of the method:
as §1

Assay [11] is described as follows: Antiproliferative activity against human KG1 AML cells after 48 hrs by MTT assay. The settings on record: in the assay text read “by hemocytometer cell counting” for “by MTT assay”. The class given is functional, cell-based. The gist of the method: as §2
In assay [12] the test system is KG-1. The experiment in a line: Induction of apoptosis in human KG1 cells after 48 hrs by acridine orange staining. The settings on record: KG-1, 48 h. The class given is functional, cell-based.
A short description of assay [13]: Induction of apoptosis in human HL60R cells at 1.0 uM after 24 hrs by acridine orange staining. The class given is functional. The gist of the method:
(§3)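 KG-1, HL-60R (24 h) or MDA-MB-231 (96 h) cells in 5% FBS medium attached overnight, then were treated with analogue in Me2SO or vehicle (final 0.1% Me2SO). Apoptotic cells were scored by acridine orange staining on at least three replicates. Tested concentrations were 0.1–5.0 μM, plus 25 μM for KG-1.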

The subject of assay [14] is MDA-MB-231. The experiment in a line: Induction of apoptosis in human MDA-MB-231 cells at 1.0 uM after 96 hrs by acridine orange staining. The class given is functional. The gist of the method:
as §3

The test system of assay [15] is DU-145. Kind of assay: Antiproliferative activity against human DU145 cells at 2.5 uM after 72 hrs by MTT assay. Conditions: DU-145, 72 h. The class given is functional. The gist of the method:
as §1

The test system of assay [16] is MDA-MB-231. Kind of assay: Antiproliferative activity against human MDA-MB-231 cells at 2.5 uM after 72 hrs by MTT assay. The class given is functional. The settings on record: MDA-MB-231, 72 h. The gist of the method:
as §1

The test system of assay [17] is MDA-MB-231. The experiment in a line: Induction of apoptosis in human MDA-MB-231 cells at 2.0 uM after 96 hrs by acridine orange staining. The class given is functional. The gist of the method: as §3
The nature of assay [18]: Antiproliferative activity against human H292 cells at 2.5 uM after 72 hrs by MTT assay. The class given is functional. The settings on record: NCI-H292, 72 h. The gist of the method:
as §1

Assay [19] in a line: Induction of apoptosis in human HL60R cells at 0.1 uM after 24 hrs by acridine orange staining. The class given is functional. The gist of the method: as §3
Assay [20] concerns the target T2, Nuclear receptor subfamily 0 group B member 2 (Homo sapiens, UniProt Q15466).
T2 sequence (Q15466 whole entry): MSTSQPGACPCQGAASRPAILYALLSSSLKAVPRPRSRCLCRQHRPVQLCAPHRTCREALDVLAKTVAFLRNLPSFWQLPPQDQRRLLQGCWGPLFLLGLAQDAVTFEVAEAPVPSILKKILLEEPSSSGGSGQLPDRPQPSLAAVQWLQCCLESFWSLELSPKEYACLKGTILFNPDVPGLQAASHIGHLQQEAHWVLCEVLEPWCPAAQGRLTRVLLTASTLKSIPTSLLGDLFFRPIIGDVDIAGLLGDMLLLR
The experiment in a line: Displacement of [5,5'-3H2]AHPN from human recombinant GST-SHP by liquid scintillation counting relative to 3-Cl-AHPC. The gist of the method:
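Recombinant GST–human SHP was bound to glutathione–Sepharose beads and incubated 2 h with 5 nM [5,5′-3H2]AHPN with or without competitor (1.0, 5.0 or 50 μM). Beads were washed twice and counted. Displacement was expressed relative to 50 μM 3-Cl-AHPC set as 100%.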

Some results are limits rather than exact numbers.

By IC50 is commonly meant the point on the concentration scale where inhibition reaches its midpoint. One may read the inhibition as the change of the read-out against control, counted positive when it falls. Low readings indicate a weak effect, high ones a strong effect.

On to `CC1(c2cc(-c3ccc(/C=C/C(=O)O)cc3Cl)ccc2O)SCCCS1`, for which the IC50 in assay [1] is over 20000 nM; in the assay on MDA-MB-231 [2], over 20000 nM; in assay [3], 10200 nM; in the assay with DU-145 [10] it was over 20000 nM; in [11] it was over 5000 nM. Moreover, the results for the Activity (in the assay on KG-1 [4]; in assay [6]; in the assay with KG-1 [8]) were 5%, 0% and 5%, respectively. For the same molecule, the inhibition at 20 µM with MDA-MB-231 [5] amounted to 13%; with DU-145 [7], 8%; in assay [9], 6%.

In the case of `O=C(O)/C=C/c1ccc(-c2ccc(O)c(C34CC5CC(CC(C5)C3)C4)c2)c(Cl)c1`, the IC50 is 400 nM in assay [1]; 950 nM in the assay with MDA-MB-231 [2]; 2100 nM in assay [3]; 4200 nM in the assay on KG-1 [12]; 480 nM with DU-145 [10]; 2500 nM in assay [20]. In assay [11], this molecule showed an IC50 of 1400 nM. Further, the Activity amounted to 30% in the assay with KG-1 [4]; 94% in assay [13]; 31% in the assay on MDA-MB-231 [14]; 67% in assay [6]; 43% in the assay on MDA-MB-231 [17]; 51% in [19]. The Activity in the assay on KG-1 [8] is listed as 55%. Moreover, the inhibition at 2.5 µM came to 85% in the assay with DU-145 [15], 63% with MDA-MB-231 [16] and 92% in [18].

The record behind these values is ChEMBL document CHEMBL1140080, “Adamantyl-substituted retinoid-derived molecules that interact with the orphan nuclear receptor small heterodimer partner: effects of replacing the 1-adamantyl or hydroxyl group on inhibition of cancer cell growth, induction of cancer cell apoptosis, and inhibition of SRC homology 2 …” (J Med Chem, 2008).
